Data set [1] relates to Caco-2 cell monolayers. Briefly: Transepithelial transport across Caco-2 cell monolayers. The following applies: AP-BL.
For data set [2], the system named is Caco-2 cells. In words: Intracellular accumulation into Caco-2 cells after transport study. Type of data set: in vitro ADME, Human. As to conditions: Caco-2 cell lysate after 2 h transport study with the prodrug.
For data set [3], the target named is pepsin (Sus scrofa, UniProt P00791). In words: Hydrolysis in pH 1.2 SGF with pepsin. As to conditions: 37 °C, stable = no decrease in area by HPLC after 2 h. Format: in vitro ADME.
In data set [4] the test system is Caco-2 cell homogenates. In words: Hydrolysis in Caco-2 cell homogenates. Format: in vitro ADME, Human. As to conditions: Caco-2 Cell homogenates (pH 6.0), 500 μg/mL protein, 37 °C.
The subject of data set [5] is Wild-type mice intestinal tissue homogenates. As to conditions: mouse, tissue homogenate, pH 6.
For data set [6], the system named is pancreatin. Briefly: Hydrolysis in buffers / SIF with pancreatin. Format: in vitro ADME.
Data set [7] has as its system HepG2 cell homogenates. Briefly: Hydrolysis in HepG2 cell homogenates. Type of data set: in vitro ADME, human. As to conditions: HepG2 Cell homogenates (pH 6.0), 500 μg/mL protein, 37 °C.
For data set [8], the system named is BPHL knock-out mice intestinal tissue homogenates. The following applies: mouse, tissue homogenate, pH 6.
Data set [9] has as its system mouse jejunum. In words: In situ single-pass intestinal perfusion. As to conditions: mouse proximal jejunum, 0.1 mM, pH 6.0.
A short description of data set [10]: Chemical stability in buffers at 37 °C.
Data set [11] has as its target T1, hPEPT1 (Homo sapiens, UniProt P46059).
T1 sequence (P46059 1-708): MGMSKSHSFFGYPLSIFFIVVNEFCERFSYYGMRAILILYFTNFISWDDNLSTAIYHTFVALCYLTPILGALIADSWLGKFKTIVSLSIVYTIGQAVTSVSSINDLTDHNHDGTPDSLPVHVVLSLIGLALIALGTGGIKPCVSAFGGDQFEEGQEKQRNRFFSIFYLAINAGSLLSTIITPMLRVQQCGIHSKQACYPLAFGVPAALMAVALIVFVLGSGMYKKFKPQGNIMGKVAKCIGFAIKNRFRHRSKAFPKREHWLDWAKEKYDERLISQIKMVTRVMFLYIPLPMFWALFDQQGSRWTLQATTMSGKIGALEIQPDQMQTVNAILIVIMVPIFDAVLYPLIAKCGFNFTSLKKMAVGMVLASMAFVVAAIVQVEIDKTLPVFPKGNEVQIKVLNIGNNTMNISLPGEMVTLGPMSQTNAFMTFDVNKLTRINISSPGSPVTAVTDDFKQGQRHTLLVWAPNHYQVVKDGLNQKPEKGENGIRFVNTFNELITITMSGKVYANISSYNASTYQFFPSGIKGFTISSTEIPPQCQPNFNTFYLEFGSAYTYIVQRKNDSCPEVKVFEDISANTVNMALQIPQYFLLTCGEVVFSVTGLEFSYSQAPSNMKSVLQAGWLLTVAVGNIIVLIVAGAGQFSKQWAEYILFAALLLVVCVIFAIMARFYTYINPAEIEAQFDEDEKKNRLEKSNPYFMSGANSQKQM
In words: Uptake in Xenopus laevis oocytes expressing hPEPT1. Format: cell-based. The following applies: 50 μM, pH 6.0, 30 min, room temperature. A digest of the protocol:
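Oocytes injected with hPEPT1 cRNA, with water-injected oocytes as controls. Uptake at room temperature, pH 6.0, in modified Barth's solution (96 mM NaCl, 10 mM HEPES), 50 μM for 30 min; time course up to 3 h; 50–5000 μM for 3 h. Gly-Sar (1, 20 mM) competition expressed as % of uptake without Gly-Sar. Mean ± SEM, 8–13 experiments.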

Data set [12] in a line: In situ single-pass intestinal perfusion. As to conditions: male, BALB/c, mouse, other: in situ single-pass intestinal (jejunal) perfusion, pH 6.
For data set [13] the following is noted: given as the ethyl ester prodrug oseltamivir; cited from earlier work.
Data set [14] is described as follows: in vitro. The following applies: male, mouse, tissue homogenate, pH 6.
Data set [15] can be described thus: in vitro. As to conditions: male, BPHL knock-out, mouse, tissue homogenate, pH 6.

Chain of pepsin (P00791 60-385): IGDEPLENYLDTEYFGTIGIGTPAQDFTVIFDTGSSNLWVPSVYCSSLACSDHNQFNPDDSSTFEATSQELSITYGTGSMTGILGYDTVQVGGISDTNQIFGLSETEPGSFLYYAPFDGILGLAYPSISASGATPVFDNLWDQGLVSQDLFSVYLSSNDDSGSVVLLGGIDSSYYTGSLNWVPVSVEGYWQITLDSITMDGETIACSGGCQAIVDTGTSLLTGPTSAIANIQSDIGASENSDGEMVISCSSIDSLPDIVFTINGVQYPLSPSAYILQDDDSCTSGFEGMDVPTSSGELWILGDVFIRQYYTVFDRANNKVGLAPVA

Consider `CCC(CC)O[C@@H]1C=C(C(=O)O)C[C@H](NC(=N)N)[C@H]1NC(C)=O` [GOC], for which the “Apparent permeability (Papp)” value in data set [1] (apical pH 6.0 / basolateral pH 7.4, 37 °C) is 7.98±4.61 x 10^−7 cm/s. For the same compound, in [2], the “Amount in cells (share of accumulated species after GOC-ISP-Val transport study)” value was 49.2%. Besides, the “Half-life (t1/2)” value in data set [3], in [4], in [5], in data set [6] (pH 4.5 Acetate buffer with pancreatin), in data set [6] (pH 5.5 Acetate buffer with pancreatin) and in data set [6] (pH 6.0 MES buffer with pancreatin) was “stable ^b” each time. In addition, the “Half-life (t1/2)” value in data set [6] (pH 6.8 SIF with pancreatin) is on record as “stable ^b”; in data set [7], “stable ^b”; in [8] it was “stable ^b”; in data set [10] (pH 1.2 SGF without pepsin, 0.2 mM, stable = no decrease in area by HPLC after 2 h) it was “stable ^b”; in data set [10] (pH 4.5 Acetate buffer) it was “stable ^b”; in data set [10] (pH 5.5 Acetate buffer), “stable ^b”. The “Half-life (t1/2)” value in [10] (pH 6.0 MES buffer) and in [10] (pH 7.4 Phosphate buffer) was “stable ^b” throughout. Besides, in data set [9], the “Effective permeability (Peff)” value was “approximately zero”. Moreover, the “Uptake in hPEPT1 cRNA-injected oocytes versus water-injected control oocytes” value in data set [11] is given as “no increase in uptake”.
With `COCCc1ccc(OCC(O)CNC(C)C)cc1` (centres unmarked) [metoprolol], the “Papp relative to that of the prodrug GOC-ISP-Val” value in data set [1] (0.2 mM) was determined as 1.7 times higher. In [12], this compound displayed a Papp at 1.5 h, 0.1 mM of 53.8 ± 16.8 ×10⁻⁶ cm/s.
`CCC(CC)O[C@@H]1C=C(C(=O)O)C[C@H](N)[C@H]1NC(C)=O` [oseltamivir carboxylate]: the Oral bioavailability entry in data set [13] is recorded as “about 80%”.
In the case of `CC(C)[C@H](N)C(=O)OCCOCn1cnc2c(=O)[nH]c(N)nc21` [valacyclovir], the values for the half-life in [14] and in data set [15] were 1.58 h and 3.12 h, respectively.

Values taken from PMC4857762 (Journal of pharmaceutical sciences, 2016).
